Test results as given in ChEMBL document CHEMBL2311390, “Synthesis and preliminary evaluation of pharmacological properties of some piperazine derivatives of xanthone” (Bioorg Med Chem, 2013).
Values belong to the compound of their own block, whether it stands above or below them.

Columns and labels:
[1] = test system: Rattus norvegicus; test: Cardiotoxicity in Wistar rat assessed as PQ interval at 2.5 mg/kg, iv after 5 mins by ECG analysis; format: toxicity, organism-based; design: dose 2.5 mg/kg, route intravenous; conditions: in vivo
Procedure, shortened: (§1)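 Male normotensive Wistar rats (170–350 g, groups of six) were anaesthetised. Compound was given iv at 1 mL/kg. ECG was recorded just before dosing and at 1, 5 and 15 min after, and PQ, QRS and QT intervals and heart rate were read. Groups were compared by one-way ANOVA.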

[2] = test system: Rattus norvegicus; test: Cardiotoxicity in Wistar rat assessed as PQ interval at 2.5 mg/kg, iv after 10 mins by ECG analysis; format: toxicity, organism-based; design: dose 2.5 mg/kg, route intravenous; conditions: in vivo
[3] = test system: Rattus norvegicus; test: Cardiotoxicity in Wistar rat assessed as QT interval at 2.5 mg/kg, iv after 15 mins by ECG analysis; format: toxicity, organism-based; design: dose 2.5 mg/kg, route intravenous; conditions: in vivo, 0.25 h; procedure, shortened: as §1
[4] = test system: Rattus norvegicus; test: Cardiotoxicity in Wistar rat assessed as QRS interval at 2.5 mg/kg, iv after 5 mins by ECG analysis; format: toxicity, organism-based; design: dose 2.5 mg/kg, route intravenous; conditions: in vivo; procedure, shortened: as §1
[5] = test system: Rattus norvegicus; test: Antiarrhythmic activity in iv dosed Wistar rat adrenaline-induced arrhythmia model assessed as reduction of heart-rhythm disturbance administered 15 mins adrenaline-challenge; format: functional; conditions: 0.25 h
Procedure, shortened: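 Anaesthetised male Wistar rats (thiopental 75 mg/kg ip). Test compound iv at 1 mL/kg, given 15 min before adrenaline 20 µg/kg iv. Activity means no premature beats and inhibition of arrhythmia, judged against a control group. There were three dose groups of six rats. ED50 with confidence limits was calculated by the Litchfield–Wilcoxon method.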

[6] = test system: Rattus norvegicus; test: Hypotensive activity in normotensive Wistar rat assessed as reduction of diastolic blood pressure at 0.625 mg/kg, iv after 20 mins; format: functional, Artery
Procedure, shortened: (§2)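 Male normotensive Wistar rats were anaesthetised with thiopental 75 mg/kg ip. The right carotid artery was cannulated with heparinised saline for pressure recording. After 5 min of stabilisation, compound was injected into the tail vein at 1 mL/kg. Systolic and diastolic pressure were followed up to 60 min. Data are means ± SEM of 5–6 rats, analysed by one-way ANOVA.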

[7] = Displacement of [3H]CGP-12177 from beta1-adrenergic receptor in rat cerebral cortex by liquid scintillation counting; format: tissue-based
Procedure, shortened: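 Rat cerebral cortex was homogenised in ice-cold 50 mM Tris-HCl pH 7.6 and spun at 20,000 g for 20 min at 0–4 °C, then washed once. Radioligands: [3H]prazosin 0.2 nM for α1, [3H]clonidine 2 nM for α2, [3H]CGP-12177 0.2 nM for β1. Test compounds were run at 7–8 concentrations from 10^-11 to 10^-4 M. Nonspecific binding was defined with phentolamine (α1), clonidine (α2) or propranolol (β1). Counting was by liquid scintillation, in duplicate. Ki was derived by Cheng–Prusoff from 2–3 experiments.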

[8] = test system: Rattus norvegicus; test: Cardiotoxicity in Wistar rat assessed as PQ interval at 2.5 mg/kg, iv after 15 mins by ECG analysis; format: toxicity, organism-based; design: dose 2.5 mg/kg, route intravenous; conditions: in vivo, 0.25 h; procedure, shortened: as §1
[9] = test system: Rattus norvegicus; test: Cardiotoxicity in Wistar rat assessed as QT interval at 2.5 mg/kg, iv after 10 mins by ECG analysis; format: toxicity, organism-based; design: dose 2.5 mg/kg, route intravenous; conditions: in vivo
[10] = test system: Rattus norvegicus; test: Cardiotoxicity in Wistar rat assessed as QRS interval at 2.5 mg/kg, iv after 10 mins by ECG analysis; format: toxicity, organism-based; design: dose 2.5 mg/kg, route intravenous; conditions: in vivo
[11] = test system: Rattus norvegicus; test: Cardiotoxicity in Wistar rat assessed as QRS interval at 2.5 mg/kg, iv after 15 mins by ECG analysis; format: toxicity, organism-based; design: dose 2.5 mg/kg, route intravenous; conditions: in vivo, 0.25 h; procedure, shortened: as §1
[12] = test system: Rattus norvegicus; test: Cardiotoxicity in Wistar rat assessed as hear beats per min at 2.5 mg/kg, iv after 5 mins by ECG analysis; format: toxicity, organism-based; design: dose 2.5 mg/kg, route intravenous; conditions: in vivo; procedure, shortened: as §1
[13] = test system: Rattus norvegicus; test: Cardiotoxicity in Wistar rat assessed as hear beats per min at 2.5 mg/kg, iv after 15 mins by ECG analysis; format: toxicity, organism-based; design: dose 2.5 mg/kg, route intravenous; conditions: in vivo, 0.25 h; procedure, shortened: as §1
[14] = test system: Rattus norvegicus; test: Cardiotoxicity in Wistar rat assessed as hear beats per min at 2.5 mg/kg, iv after 10 mins by ECG analysis; format: toxicity, organism-based; design: dose 2.5 mg/kg, route intravenous; conditions: in vivo
[15] = test system: Rattus norvegicus; test: Hypotensive activity in normotensive Wistar rat assessed as reduction of systolic blood pressure at 0.625 mg/kg, iv after 5 mins; format: functional, Artery
Procedure, shortened: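 Male normotensive Wistar rats (170–350 g) anaesthetised with thiopental 75 mg/kg ip; right carotid artery cannulated with heparinised saline-filled polyethylene tubing for pressure recording. After a 5 min stabilisation, compound given into the caudal vein at 1 mL/kg. Systolic pressure is recorded at 0, 5, 10, 20, 30 and 60 min, and the data are reported as mean ± SEM of five to six animals, with one-way ANOVA.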

[16] = test system: Rattus norvegicus; test: Cardiotoxicity in Wistar rat assessed as QT interval at 2.5 mg/kg, iv after 5 mins by ECG analysis; format: toxicity, organism-based; design: dose 2.5 mg/kg, route intravenous; conditions: in vivo; procedure, shortened: as §1
[17] = test system: Rattus norvegicus; test: Cardiotoxicity in Wistar rat assessed as QRS interval at 10 mg/kg, iv after 5 mins by ECG analysis; format: toxicity, organism-based; design: dose 10 mg/kg, route intravenous; conditions: in vivo
Procedure, shortened: (§3)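 Male normotensive Wistar rats, 170–350 g, six per group. Compound given iv at a constant volume of 1 mL/kg. ECG was recorded just before dosing and at 1, 5 and 15 min after. PQ, QRS and QT intervals and heart rate were read from the trace. Groups were compared by one-way ANOVA.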

[18] = test system: Rattus norvegicus; test: Cardiotoxicity in Wistar rat assessed as hear beats per min at 10 mg/kg, iv after 10 mins by ECG analysis; format: toxicity, organism-based; design: dose 10 mg/kg, route intravenous; conditions: in vivo
[19] = test system: Rattus norvegicus; test: Hypotensive activity in normotensive Wistar rat assessed as reduction of systolic blood pressure at 2.5 mg/kg, iv after 20 mins; format: functional, Artery
Procedure, shortened: as §2, with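 “rats (170–350 g)” for “rats”, “heparin-saline tubing” for “heparinised saline”, “After a” for “After”, “min” for “min of”, “a caudal” for “the tail”, “animals, compared” for “rats, analysed”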

[20] = test system: Rattus norvegicus; test: Hypotensive activity in normotensive Wistar rat assessed as reduction of diastolic blood pressure at 2.5 mg/kg, iv after 10 mins; format: functional, Artery
Procedure, shortened: as §2, with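 “rats (170–350 g)” for “rats”, “heparin-saline tubing” for “heparinised saline”, “After a” for “After”, “min” for “min of”, “a caudal” for “the tail”, “animals, compared” for “rats, analysed”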

[21] = test system: Rattus norvegicus; test: Hypotensive activity in normotensive Wistar rat assessed as reduction of diastolic blood pressure at 2.5 mg/kg, iv after 5 mins; format: functional, Artery
Procedure, shortened: as §2, with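 “rats (170–350 g)” for “rats”, “heparin-saline tubing” for “heparinised saline”, “After a” for “After”, “min” for “min of”, “a caudal” for “the tail”, “animals, compared” for “rats, analysed”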

[22] = test system: Rattus norvegicus; test: Hypotensive activity in normotensive Wistar rat assessed as reduction of diastolic blood pressure at 2.5 mg/kg, iv after 60 mins; format: functional, Artery
Procedure, shortened: as §2, with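 “rats (170–350 g)” for “rats”, “heparin-saline tubing” for “heparinised saline”, “After a” for “After”, “min” for “min of”, “a caudal” for “the tail”, “animals, compared” for “rats, analysed”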

[23] = test system: Rattus norvegicus; test: Hypotensive activity in normotensive Wistar rat assessed as reduction of systolic blood pressure at 2.5 mg/kg, iv after 60 mins; format: functional, Artery
Procedure, shortened: as §2, with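 “rats (170–350 g)” for “rats”, “heparin-saline tubing” for “heparinised saline”, “After a” for “After”, “min” for “min of”, “a caudal” for “the tail”, “animals, compared” for “rats, analysed”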

[24] = test system: Rattus norvegicus; test: Hypotensive activity in normotensive Wistar rat assessed as reduction of systolic blood pressure at 2.5 mg/kg, iv after 10 mins; format: functional, Artery
Procedure, shortened: as §2, with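 “rats (170–350 g)” for “rats”, “heparin-saline tubing” for “heparinised saline”, “After a” for “After”, “min” for “min of”, “a caudal” for “the tail”, “animals, compared” for “rats, analysed”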

[25] = test system: Rattus norvegicus; test: Cardiotoxicity in Wistar rat assessed as PQ interval at 5 mg/kg, iv after 15 mins by ECG analysis; format: toxicity, organism-based; design: dose 5 mg/kg, route intravenous; conditions: in vivo, 0.25 h; procedure, shortened: as §3
[26] = test system: Rattus norvegicus; test: Hypotensive activity in normotensive Wistar rat assessed as reduction of systolic blood pressure at 2.5 mg/kg, iv after 5 mins; format: functional, Artery
Procedure, shortened: as §2, with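 “rats (170–350 g)” for “rats”, “heparin-saline tubing” for “heparinised saline”, “After a” for “After”, “min” for “min of”, “a caudal” for “the tail”, “animals, compared” for “rats, analysed”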

[27] = test system: Rattus norvegicus; test: Hypotensive activity in normotensive Wistar rat assessed as reduction of systolic blood pressure at 2.5 mg/kg, iv after 30 mins; format: functional, Artery
Procedure, shortened: as §2, with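 “rats (170–350 g)” for “rats”, “heparin-saline tubing” for “heparinised saline”, “After a” for “After”, “min” for “min of”, “a caudal” for “the tail”, “animals, compared” for “rats, analysed”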

[28] = test system: Rattus norvegicus; test: Hypotensive activity in normotensive Wistar rat assessed as reduction of diastolic blood pressure at 2.5 mg/kg, iv after 20 mins; format: functional, Artery
Procedure, shortened: as §2, with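 “rats (170–350 g)” for “rats”, “heparin-saline tubing” for “heparinised saline”, “After a” for “After”, “min” for “min of”, “a caudal” for “the tail”, “animals, compared” for “rats, analysed”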

[29] = test system: Rattus norvegicus; test: Hypotensive activity in normotensive Wistar rat assessed as reduction of diastolic blood pressure at 2.5 mg/kg, iv after 30 mins; format: functional, Artery
Procedure, shortened: as §2, with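 “rats (170–350 g)” for “rats”, “heparin-saline tubing” for “heparinised saline”, “After a” for “After”, “min” for “min of”, “a caudal” for “the tail”, “animals, compared” for “rats, analysed”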

Ki [7]: 11.2 µM
Structure (SMILES): COc1ccccc1N1CCN(CC(COc2cccc3c(=O)c4ccccc4oc23)OC(C)=O)CC1.Cl (racemic)
Activity [1]: 48 ms
Activity [2]: 48 ms
Activity [3]: 60 ms
Activity [4]: 19 ms
ED50 [5]: 0.87 mg/kg
Activity [6]: 95.4 mmHg
Activity [8]: 48 ms
Activity [9]: 60 ms
Activity [10]: 19 ms
Activity [11]: 19 ms
Activity [12]: 375 bpm
Activity [13]: 366.3 bpm
Activity [14]: 369 bpm
Activity [15]: 124.8 mmHg
Activity [16]: 61.8 ms

Structure (SMILES): Cl.Cl.Cl.O=c1c2ccc(Cl)cc2oc2c(OCC(O)CN3CCN(CCOc4ccccc4)CC3)cccc12 (racemic)
Activity [17]: 18.8 ms
Activity [18]: 242.43 bpm

Ki [7]: 43 µM
Structure (SMILES): Cl.Cl.Cl.O=c1c2ccc(Cl)cc2oc2c(OCC(O)CN3CCN(C/C=C/c4ccccc4)CC3)cccc12 (racemic)
Activity [19]: 130.8 mmHg
Activity [20]: 110.6 mmHg
Activity [21]: 103.2 mmHg
Activity [22]: 108.6 mmHg
Activity [23]: 126.8 mmHg
Activity [24]: 133 mmHg
Activity [25]: 45.2 ms
Activity [26]: 125 mmHg
Activity [27]: 129.8 mmHg
Activity [28]: 110.4 mmHg
Activity [29]: 110.8 mmHg
